ChEMBL document CHEMBL3875165, “Novel broad-spectrum and long-acting parenteral cephalosporins having an acyl cyanamide moiety at the C-3 terminal: Synthesis and structure-activity relationships” (Eur J Med Chem, 2016)

What was measured:
[1] = Protein binding in ICR mouse plasma after 30 mins by ultra-filtration method; assay type: ADME, cell-free; conditions: read-out: PPB (converted)
In short: (§1)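 Mouse or monkey plasma was adjusted to pH 7 with CO2 and spiked with compound to a final 10 µg/ml. It was incubated 30 min at 37 °C, then ultrafiltered by centrifugation at 3200 rpm for 30 min at 25 °C. Free drug in the filtrate was measured by bioassay to give the bound fraction.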

Staphylococcus aureus = test: Antibacterial activity against Staphylococcus aureus SMITH after 20 hrs by agar dilution method; assay type: functional
In short: (§2)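 Agar dilution MIC on Sensitivity Disk Agar-N with 2-fold serial drug dilutions. Overnight Mueller Hinton broth cultures were diluted to about 10^6 CFU/mL, and 1 µL spots were applied. Plates were incubated 20 h at 37 °C before scoring.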

Streptococcus pneumoniae [2] = test: Antibacterial activity against penicillin-resistant Streptococcus pneumoniae SR16675 after 20 hrs by agar dilution method; assay type: functional; conditions: SR16675, 20 h
In short: (§3)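 Agar dilution on Sensitivity Disk Agar-N. Overnight Mueller Hinton broth cultures were diluted to about 10^6 CFU/mL, and 1 µL spots were placed on agar plates holding 2-fold serial dilutions of antibiotic. Plates were incubated 20 h at 37 °C and then MICs were scored.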

Streptococcus pneumoniae [3] = test: Antibacterial activity against penicillin-resistant Streptococcus pneumoniae SR16750 after 20 hrs by agar dilution method; assay type: functional; conditions: SR16750, 20 h; in short: as §3
Haemophilus influenzae [4] = test: Antibacterial activity against beta-lactamase non-producing penicillin-resistant Haemophilus influenzae SR11435 after 20 hrs by agar dilution method; assay type: functional; conditions: SR11435, 20 h; in short: as §3
Haemophilus influenzae [5] = test: Antibacterial activity against beta-lactamase non-producing penicillin-resistant Haemophilus influenzae SR24106 after 20 hrs by agar dilution method; assay type: functional; conditions: SR24106, 20 h; in short: as §3
Moraxella catarrhalis = test: Antibacterial activity against Moraxella catarrhalis SR24290 after 20 hrs by agar dilution method; assay type: functional; conditions: SR24290, 20 h; in short: as §2
Escherichia coli = test: Antibacterial activity against Escherichia coli NIHJ JC-2 after 20 hrs by agar dilution method; assay type: functional; conditions: NIHJ JC-2, 20 h; in short: as §2
[6] = Half life in mouse at 20 mg/kg, iv administered as bolus dose by band-culture bioassay; conditions: in vivo
[7] = Total clearance in mouse at 20 mg/kg, iv administered as bolus dose by band-culture bioassay; conditions: in vivo
[8] = AUC (0 to infinity) in mouse at 20 mg/kg, iv administered as bolus dose by band-culture bioassay; conditions: in vivo
[9] = AUC (0 to infinity) in monkey at 20 mg/kg, iv administered as bolus dose by HPLC method; assay type: ADME, organism-based, Macaca mulatta; design: dose 20 mg/kg, time infinity, route intravenous; conditions: rhesus monkey, in vivo
In short: (§4)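 Three monkeys per group received a single iv bolus of 20 mg/kg (1 mL/kg). Plasma levels were measured by HPLC. AUC0-∞, CLtot and T1/2 came from a 2-compartment fit.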

[10] = Half life in monkey at 20 mg/kg, iv administered as bolus dose by HPLC method; assay type: ADME, organism-based, Macaca mulatta; conditions: rhesus monkey, in vivo; in short: as §4
[11] = Total clearance in monkey at 20 mg/kg, iv administered as bolus dose by HPLC method; assay type: ADME, organism-based, Macaca mulatta; conditions: rhesus monkey, in vivo; in short: as §4
[12] = Protein binding in cynomolgus monkey plasma after 30 mins by ultra-filtration method; assay type: ADME, cell-free, Macaca fascicularis; conditions: read-out: PPB (converted); in short: as §1

Structure (SMILES)	fraction unbound at 0.5 h [1]	MIC (Staphylococcus aureus)	MIC (Streptococcus pneumoniae [2])	MIC (Streptococcus pneumoniae [3])	MIC (Haemophilus influenzae [4])	MIC (Haemophilus influenzae [5])	MIC (Moraxella catarrhalis)	MIC (Escherichia coli)	half-life [6]	clearance [7]	AUC(0-inf) [8]	AUC [9]	half-life [10]	clearance [11]	fraction unbound at 0.5 h [12]
CO/N=C(\C(=O)N[C@@H]1C(=O)N2C(C(=O)[O-])=C(C[n+]3ccc(-c4cc(/C([O-])=N/C#N)[nH]n4)cc3)CS[C@H]12)c1csc(N)n1.[Na+] (stereo in doubt)	0.85	1 µg/mL	0.25 µg/mL	0.5 µg/mL	0.063 µg/mL	0.25 µg/mL	2 µg/mL	0.25 µg/mL	54.6 min	18.4 mL/min/kg	18100 ng·h/mL	–	–	–	–
CCO/N=C(\C(=O)N[C@@H]1C(=O)N2C(C(=O)[O-])=C(/C=C/C[n+]3ccc4[nH]c(/C([O-])=N/C#N)cc4c3)CS[C@H]12)c1csc(N)n1.[Na+]	0.73	0.5 µg/mL	0.25 µg/mL	0.5 µg/mL	0.063 µg/mL	0.125 µg/mL	4 µg/mL	0.25 µg/mL	37.8 min	10.9 mL/min/kg	30400 ng·h/mL	20900 ng·h/mL	201 min	0.8 mL/min/kg	0.33
CCO/N=C(\C(=O)N[C@@H]1C(=O)N2C(C(=O)[O-])=C(/C=C/C[n+]3ccc(-c4cc(/C([O-])=N/C#N)on4)cc3)CS[C@H]12)c1csc(N)n1.[Na+]	0.78	0.5 µg/mL	0.25 µg/mL	0.25 µg/mL	0.063 µg/mL	0.125 µg/mL	0.5 µg/mL	0.125 µg/mL	51 min	22.6 mL/min/kg	14800 ng·h/mL	59800 ng·h/mL	308 min	0.29 mL/min/kg	0.06
CCO/N=C(\C(=O)N[C@@H]1C(=O)N2C(C(=O)[O-])=C(/C=C/C[n+]3cccc(/C([O-])=N/C#N)c3)CS[C@H]12)c1csc(N)n1.[Na+]	0.94	0.5 µg/mL	0.25 µg/mL	0.5 µg/mL	0.063 µg/mL	0.125 µg/mL	2 µg/mL	0.125 µg/mL	33 min	23.7 mL/min/kg	14100 ng·h/mL	9500 ng·h/mL	79.8 min	1.79 mL/min/kg	0.67
CCO/N=C(\C(=O)N[C@@H]1C(=O)N2C(C(=O)[O-])=C(/C=C/C[n+]3ccc(-c4csc(/C([O-])=N/C#N)c4)cc3)CS[C@H]12)c1csc(N)n1.[Na+]	0.63	0.25 µg/mL	0.125 µg/mL	0.25 µg/mL	0.063 µg/mL	0.125 µg/mL	2 µg/mL	0.125 µg/mL	45 min	11 mL/min/kg	30400 ng·h/mL	25900 ng·h/mL	280 min	0.66 mL/min/kg	0.36
CCO/N=C(\C(=O)N[C@@H]1C(=O)N2C(C(=O)[O-])=C(/C=C/C[n+]3ccc(-c4cc(/C([O-])=N/C#N)n(C)c4)cc3)CS[C@H]12)c1csc(N)n1.[Na+]	0.67	0.5 µg/mL	0.25 µg/mL	0.5 µg/mL	0.063 µg/mL	0.125 µg/mL	8 µg/mL	0.25 µg/mL	52.2 min	12.8 mL/min/kg	26000 ng·h/mL	32100 ng·h/mL	245 min	–	0.23
CCO/N=C(\C(=O)N[C@@H]1C(=O)N2C(C(=O)[O-])=C(/C=C/C[n+]3cccc4[nH]c(/C([O-])=N/C#N)cc43)CS[C@H]12)c1csc(N)n1.[Na+]	0.64	0.5 µg/mL	0.25 µg/mL	0.5 µg/mL	0.031 µg/mL	0.125 µg/mL	1 µg/mL	0.125 µg/mL	43.8 min	14.1 mL/min/kg	23600 ng·h/mL	9800 ng·h/mL	122 min	1.74 mL/min/kg	0.4
CCCO/N=C(\C(=O)N[C@@H]1C(=O)N2C(C(=O)[O-])=C(C[n+]3ccc(-c4cc(/C([O-])=N/C#N)[nH]n4)cc3)CS[C@H]12)c1csc(N)n1.[Na+] (stereo in doubt)	0.63	0.5 µg/mL	0.25 µg/mL	0.5 µg/mL	0.063 µg/mL	1 µg/mL	1 µg/mL	1 µg/mL	58.8 min	37.4 mL/min/kg	8900 ng·h/mL	–	–	–	–
